# Experimental data published in PMC8419008 (Structure (London, England : 1993), 2021).
# Residue numbers refer to the chain shown, from its start. “Also recorded” adds a separate entry of the source.
# Key:
# [1] = biological target: T1, PLEKHA7 PH domain (PHA7, wild-type) (Homo sapiens, UniProt Q6IQ23); experiment: ITC titration of wild-type PHA7 with soluble IP headgroups or PIP nanodiscs; settings: read-out: ITC Kd, PHA7; soluble IP headgroups; 23°C; single-site binding model; average of triplicate
# T1 sequence (Q6IQ23 164-285): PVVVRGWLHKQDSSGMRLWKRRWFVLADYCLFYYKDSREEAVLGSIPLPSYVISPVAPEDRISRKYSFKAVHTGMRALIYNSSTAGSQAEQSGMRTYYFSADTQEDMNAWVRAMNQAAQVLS
# [2] = biological target: T2, PHA7 (PLEKHA7 PH domain, wild-type) (Homo sapiens, UniProt Q6IQ23); experiment: 1H/15N HSQC NMR chemical shift perturbation of 15N-labeled PHA7; assay type: binding; settings: 15°C; for NMR spectral perturbation / binding of PHA7: soluble or short-chain ligand, 1.5 molar equivalents; for NMR spectral change of PHA7 on incubation with nanodiscs: 1.5 molar equivalents of nanodiscs, 100% diC16-PC or 10% molar diC16-PIP
# T2 sequence (Q6IQ23 164-285): T1 sequence (Q6IQ23 164-285)
# In short: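 Human PLEKHA7 PH domain expressed as a GST fusion in E. coli BL21 in M9 with (15NH4)2SO4, then cleaved with HRV 3C, purified by cation exchange and gel filtration. Added directly to preformed MSP1D1Δh5 nanodiscs (100% diC16-PC, or 9/1 diC16-PC with diC16-PI(3,4,5)P3, -PI(4,5)P2 or -PI(3,4)P2). Read-out: 1H/15N chemical shift perturbations.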
# [3] = biological target: T3, PHA7-D175K (PLEKHA7 PH domain mutant) (Homo sapiens, UniProt Q6IQ23, D175K); experiment: ITC titration of mutant PHA7-D175K with soluble IP headgroups or PIP nanodiscs; assay type: binding; settings: soluble IP headgroups; for Kd: read-out: ITC Kd, PHA7-D175K, 23°C, single-site binding model, average of triplicate; for greater affinity of PHA7-D175K compared to wild-type: ITC
# T3 sequence (Q6IQ23 164-285 D175K): T1 sequence (Q6IQ23 164-285) with D12K
# In short: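 ITC run at 23°C in 15 mM Tris pH 7.6, 70 mM NaCl, 0.5 mM TCEP. Cell held 50 μM protein; syringe held 0.5 mM soluble IP headgroup. Protein concentration was set by A280. Integrated heats were fitted to a single-site binding model to obtain dissociation constants.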
# [4] = biological target: T4, PHA7 (PLEKHA7 PH domain) (Homo sapiens, UniProt Q6IQ23); experiment: Liposome co-sedimentation assay; assay type: binding; settings: pure diC16-PC liposomes or liposomes containing 10% molar diC16-PIP; SDS-PAGE
# T4 sequence (Q6IQ23 164-285): T1 sequence (Q6IQ23 164-285)
# In short: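 Small unilamellar vesicles made by bath sonication until translucent, from 100% diC16-PC or 9/1 diC16-PC/diC16-PI(4,5)P2 at 3 mg/mL. 200 uL vesicles mixed with 20 uM PH domain solution, 2 h at room temperature. Airfuge spin at 91,000 rpm for 20 h; supernatant and pellet analysed by SDS-PAGE.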
Molecule,Kd [1] [µM],NMR spectral perturbation / binding of PHA7 [2],Kd [3] [µM],greater affinity of PHA7-D175K compared to wild-type [3],co-sedimentation of PHA7 with liposomes [4],NMR spectral change of PHA7 on incubation with nanodiscs [2]
"O=P(O)(O)OC1[C@H](O)[C@H](OP(=O)(O)O)C(OP(=O)(O)O)[C@H](OP(=O)(O)O)[C@H]1O (stereo partly drawn) [IP(3,4,5)P3, inositol (1,3,4,5) tetraphosphate]",30.1 ± 2.3,weak binding interaction with fast exchange binding dynamics,3.5 ± 0.5,nine-fold,,
"phosphatidyl inositol (3,4,5) triphosphate [PI(3,4,5)P3]",,,,,abundant co-sedimentation,effectively obliterated
CCCCCCCC(=O)OC[C@H](COP(=O)(O)OC1[C@H](O)[C@H](O)C(O)[C@H](O)[C@H]1O)OC(=O)CCCCCCC (stereo partly drawn) [diC8-PI],,no perturbations; also recorded: does not bind,,,,
"CCCCCCCCCCCCCCCC(=O)OC[C@H](COP(=O)([O-])OCC[N+](C)(C)C)OC(=O)CCCCCCCCCCCCCCC [diC16-PC, dipalmitoyl-phosphatidyl-choline]",,,,,does not sediment,no detectable NMR spectral changes
"O=P(O)(O)O[C@@H]1[C@H](O)[C@H](O)[C@@H](OP(=O)(O)O)[C@H](OP(=O)(O)O)[C@H]1O [IP(4,5)P2, inositol (1,4,5) triphosphate]",30.5 ± 0.6,,10.7 ± 0.2,three-fold,,
